Source: ChEMBL document CHEMBL4513216, “Probing the Open Global Health Chemical Diversity Library for Multistage-Active Starting Points for Next-Generation Antimalarials” (ACS Infect Dis, 2020)

Experiment: Toxicity liver stage against HepG2, at 10uM
Assay type: cell-based
Design: test concentration 10 uM, cell line HepG2-A16-CD81EGFP
Settings: human, HepG2-A16-CD81EGFP cells; read-out: INHIBITION
In short: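 Uninfected HepG2-A16-CD81EGFP cells, 3 × 10^3 per well, 1536-well, plated on prespotted compound at 10 μM final, parasite-free screening media added to match infected plates; puromycin 10 μM positive, DMSO 0.5% negative; run in parallel with 48 h PbLuc assay at 37 °C, 5% CO2; viability by CellTiter-Glo luminescence, normalized to controls.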

Row | Structure (SMILES) | cytotoxicity at 10 µM [%]
1 | Cc1cc(C)nc(N2CCCC2c2cccnc2)n1 (stereo not given) | 0.997
2 | COc1cc(C)c(C(C)NC(=O)c2cccnc2N(C)C)cc1OC (stereo not given) | 1.25
3 | CCCc1nc2c(c(C)c(C)n2CCN(C)C)c(N)c1CC | 12.9
4 | O=C(Nc1ccc2c(c1)OCO2)c1ccc(N2CCCC2)nn1 | 54.7
5 | CS(=O)(=O)N1CCC(CNC(=O)C2CCC2)CC1 | -2.99
6 | COC(=O)N1CCc2ccccc2C1C(=O)NCc1nc(C)no1 (stereo not given) | 3.88
7 | O=C(Cn1c(=O)oc2ccccc21)NCC(O)c1ccc2c(c1)CCO2 (stereo not given) | -6.81
8 | CCCS(=O)(=O)N1CCc2nc(N3CCOCC3)nc(N(C)C)c2C1 | 15.5
9 | O=C(COC1CCCC1)N1CC[C@H]2OCC[C@@]2(COCC2CC2)C1 | 1.52
10 | N#CCC(=O)NCc1nnc2n1CCN(Cc1ccsc1)C2 | -131
11 | COc1cc(C2SCC(=O)Nc3ccsc32)cc(OC)c1O (stereo not given) | 54.7
12 | CCOCCCNC(=O)CN(c1ccc(F)c(F)c1)S(C)(=O)=O | 9.96
13 | O=c1nc(SCc2cccnc2)c2c(n1CCO)CCC2 | -18
14 | COCCC(=O)N1CCN(CCN(C)C)c2ncccc2C1 | -4.11
15 | CCCc1nc(NCCc2ccccc2)c2c(n1)c(C)nn2CC | 20
16 | Cc1nn(CCC(=O)N2CCN(Cc3cnn(C)c3C)CC2)c(C)c1Br | 4.07
17 | CCN1CCN(S(=O)(=O)c2cc(C)c(Cl)cc2Cl)CC1 | -2.67
18 | CCOc1ccc(CN2CCC(c3ccn[nH]3)C2)cc1CO (stereo not given) | 0.845
19 | CCN(Cc1ccncc1)CC1(O)CCN(C(=O)c2cccc(C)n2)C1 (stereo not given) | -4.08
20 | Cc1ccccc1CN1CCC(c2nn(CCN)c3nccnc23)C1 (stereo not given) | -24.3
21 | CN1CCCC(Cc2cncc(C(=O)N3CCOCC3)c2)C1 (stereo not given) | 6.32
22 | Cc1nc(C2CCCN2C(=O)CCc2ccc(F)cc2)ncc1C(N)=O (stereo not given) | -15.7

Row | Structure (SMILES) | cytotoxicity at 10 µM [%]
23 | CN(Cc1ccc(F)cc1)CC1(O)CCN(C(=O)c2ccsc2)C1 (stereo not given) | -28.2
24 | Cc1noc(C)c1-c1cncc(C2CCCN2Cc2ccncc2)n1 (stereo not given) | -7.98
25 | Cc1noc(C)c1-c1cnc(CC2CCN(C(=O)c3cc[nH]n3)C2)cn1 (stereo not given) | 3.6
26 | COc1ccc2c(c1)CC(NCc1cccc(OCC(N)=O)c1)CC2 (stereo not given) | -40.4
27 | CN(CC1CC1)C(=O)c1cc2c(c(S(N)(=O)=O)c1)CCC2 | -51.1
28 | CC(C)(C)C(=O)NCCC(=O)Nc1cc(C#N)cn1C(C)(C)C | 2.02
29 | CC(C)c1ccccc1OCCNC(=O)N1CCC2(CC1)OCCO2 | 8.75
30 | O=C(Cc1c(F)cccc1Cl)Nc1cccc(N2CCCC2)c1 | -117
31 | OCC1(NCc2cccc(-n3cccn3)c2)CCOCC1 | -139
32 | O=C(NCC(O)c1ccc(Cl)s1)c1ccoc1 (stereo not given) | -3.36
33 | Cc1cc(CNc2cc(-c3ccoc3C)nn2CCO)c(C)o1 | -0.598
34 | CSC1(CNC(=O)N(C)Cc2sccc2C)CCOCC1 | -57.4
35 | CN(C)CCn1ccc(NC(=O)NC(C)(C)c2nccs2)n1 | 3.92
36 | C=C(C)CN(CC)C(=O)c1cc(C)ccc1NS(C)(=O)=O | 5.69
37 | CCn1cc(CN2CCN(C(=O)N3CCOCC3)CC2)cn1 | -52.8
38 | Cc1cc(C(=O)NC2CCCOc3cc(Cl)ccc32)n(C)n1 (stereo not given) | 1.97
39 | Cc1csc(C2NC3(CCCC3)C(=O)N2CC2CC2)n1 (stereo not given) | 3.24
40 | O=C(NCc1cccnc1-n1cncn1)c1cncc(Br)c1 | 10
41 | CCOCC(O)CN1CCN(C(=O)c2ccsc2)CC1 (stereo not given) | 5.42
42 | CCN(CC)C(=O)CNC(=O)N1CCC(c2ccccc2)C1 (stereo not given) | 2.03
43 | CN(Cc1cnn(C)c1)C(=O)CN1CCCCC1Cn1cncn1 (stereo not given) | 17.5
44 | CC(C)c1nnc2n1CC(CNc1cnc3ccccc3n1)CC2 (stereo not given) | -37.1

Row | Structure (SMILES) | cytotoxicity at 10 µM [%]
45 | CCN(CCNCc1ccc(C#N)cc1)C1CC1 | -6.54
46 | CN(C)S(=O)(=O)NCC(O)c1cc2ccccc2s1 (stereo not given) | -13.2
47 | CCN(CC)S(=O)(=O)CCNc1nnc(C(C)C)s1 | 7.2
48 | OC(COCc1ccccc1)CN1CCC(Cn2cccn2)CC1 (stereo not given) | -1.49
49 | CC(C)(C)C(CCO)NC(=O)Nc1ccccc1 (stereo not given) | -3.3
50 | Cn1cc(CCNC(=O)N2CCCc3c(F)cccc32)cn1 | 14.3
51 | COC(=O)CN(Cc1ccccc1C)C(=O)COCC1CC1 | 6.87
52 | COc1ccc(CN(CCC#N)CCN2CCOCC2)cc1OC | -5.79
53 | Cc1ccc2c(c1)OC(C)CN2C(=O)CCc1cccnc1 (stereo not given) | -52.8
54 | CC(C)OCCCN1CCCC(c2nc3ccccc3n2C(C)C)C1 (stereo not given) | -4.06
55 | CCS(=O)(=O)c1ccc(N2CCC(NC(=O)c3cnn(C)c3)CC2)cc1 | -1.69
56 | CCOc1ccc(C(=O)NS(=O)(=O)c2cncc(Br)c2)cc1OC | -5.07
57 | Cc1nn(C)c(N2CCOCC2)c1CNC(C)c1ccco1 (stereo not given) | -17.6
58 | CCCC(C)(C)NC(=O)c1ccc(CC2CC(=O)NC2=O)cc1 (stereo not given) | -19.7
59 | N#Cc1ccc(C(=O)N2CC[C@H]3[C@@H]2CCC(=O)N3c2ccccc2)cc1 | 3.99
60 | CC[C@H](C)Nc1nccc(-c2cnc3sc(C)c(C)n3c2=O)n1 | 11.1
61 | CCN(C)C[C@@H]1CN(C(=O)c2cc(-c3ccc(F)cc3)n[nH]2)C[C@@H]1CO | -26.4
62 | Cc1ccccc1CN1CCC(CNc2ncnc3c2CCNCC3)C1 (stereo not given) | -7.13
63 | Cc1ccc2nc(CN3CCC(O)(Cn4ccnc4)CC3)cc(O)c2c1 | -47.8
64 | CNC(=O)[C@@H]1C[C@@H](n2cc(-c3ccc(Cl)cc3)nn2)CN1 | -3.95
65 | COc1ccc(F)cc1CN1CCCn2nc(CNS(C)(=O)=O)cc2C1 | 2.23
66 | CNc1nc2c(c(C(=O)N3CCCC3)n1)CN(C(=O)C1CCCC1)CC2 | -114

Row | Structure (SMILES) | cytotoxicity at 10 µM [%]
67 | CCCc1cc(=O)[nH]c(-c2cccc(CN3CCCCCC3)c2)n1 | -4.09
68 | COc1cccc(OCC2CCCN(C(=O)c3cnn(C)c3)C2)c1 (stereo not given) | -21.4
69 | CCn1c(C2CCCN(C(=O)C(C)(C)OC)C2)nn(CCN(C)C)c1=O (stereo not given) | -1.94
70 | O=S1(=O)C[C@@H]2[C@H](C1)N(Cc1ccoc1)CCN2Cc1ccncc1 | -0.452
71 | Cc1nc(N)ncc1C(=O)N1CCCC(CCc2ccccc2F)C1 (stereo not given) | -4.96
72 | O=C(O)C1(n2ccc(-c3ccco3)n2)CCN(Cc2cccs2)CC1 | -125
73 | COc1cccc(-c2noc(-c3ccc(NCCCO)nc3)n2)c1OC | -1.5
74 | O=C(c1ccc(S(=O)(=O)NCC(F)F)cc1)N1CC[C@H]2CNC[C@H]21 | -14
75 | CCCc1cc(CNC(=O)Cc2cc(C)no2)on1 | -1.04
76 | COc1c(C)cnc(CN(C)C2CCOC3(CCOCC3)C2)c1C (stereo not given) | -0.971
77 | CN(C)c1ccc(CC(=O)N2C[C@H](C3CC3)[C@@H](N)C2)cc1 | -3.97
78 | Nc1cc(C(=O)NCC2CCN(Cc3cccc(O)c3)C2)ccn1 (stereo not given) | -8.69
79 | CCSc1ncc(CN2CC[C@@](O)(COC)C(C)(C)C2)cn1 | -4.05
80 | COCCN(CC1CCCN(C2Cc3ccccc3C2)C1)C(=O)CO (stereo not given) | -6.93
81 | O=C(NCCc1cnccn1)C1(N2CCCCC2)Cc2ccccc2C1 | -7.82
82 | Cc1cc(C)c2c(N3CCN(C(=O)N(C)C)CC3)ncnc2n1 | -1.18
83 | CCCNC(=O)c1ccc(S(=O)(=O)NCC2(O)CCCNC2)cc1 (stereo not given) | -48.3
84 | O=C(c1cnc(Cc2c(Cl)cccc2Cl)nc1O)N1CCNCC1 | -3.01
85 | Cc1ccnc(N2CCN(Cc3ccccc3)CC(O)C2)c1 (stereo not given) | -1.88
86 | Cc1nn(C)cc1Cn1c(=O)cnc2ccccc21 | 7.8
87 | COCC(=O)N1CCC(C(=O)N(C)C(C)c2ccon2)CC1 (stereo not given) | 1.28
88 | CC(C)NC(=O)c1nc(Cn2c(C(F)(F)F)nc3ccccc32)no1 | 20.7

Row | Structure (SMILES) | cytotoxicity at 10 µM [%]
89 | CCN(CCO)C(=O)C1CCC(=O)N(CCc2cccc(F)c2)C1 (stereo not given) | -4.15
90 | CCc1ncc(C(=O)N2CCCN(C3CCCC3)CC2)cn1 | -7.38
91 | Cc1cc(=O)n(CC(=O)Nc2ccc(C(N)=O)cc2)nc1C | -10.9
92 | Cc1cc2c(=O)n3c(nc2s1)CCN(Cc1cnc(C(C)C)nc1)CC3 | 10.5
93 | NC(=O)c1cc(C2CCCN(CCOc3cccc(F)c3)C2)n[nH]1 (stereo not given) | -19.6
94 | COc1ccc(CC(=O)N2CCCC2Cn2cccn2)cc1F (stereo not given) | -0.587
95 | Cc1cc(OCC(=O)NS(=O)(=O)c2c(C)noc2C)ccc1Cl | -2.07
96 | COc1ccc(C(O)CNC(=O)Nc2cc(C)nn2C)cc1 (stereo not given) | 2.33
97 | Cc1ncsc1C(=O)NC1CCN(Cc2ccc(C#N)cc2)CC1 | -6.46
98 | CC(C)NC(=O)Nc1ccc(CNCc2cccc(C#N)c2)cc1 | -7.15
99 | CCc1nnsc1C(=O)N1CCCN(Cc2nccn2C)CC1 | -4.26
100 | CCC(CN1CCCC1)n1cncc1-c1cnn(-c2ccc(F)cc2)c1 (stereo not given) | 5.29
101 | CN1C(=O)C2(CCN(C(=O)c3ccccc3)CC2)c2cccc(F)c21 | 4.74
102 | Cn1nc(C2CCCN(Cc3ccc(F)cc3)C2)c2nccnc21 (stereo not given) | -24.8
103 | COc1ccc(CN2CCC3(CC2)CCN(c2cnn(C)c2)C3=O)cc1 | -85.6
104 | CCn1nnc2c1C(COCCN(C)C)CN(S(C)(=O)=O)C2 (stereo not given) | -2.69
105 | c1cc(COC[C@]23COC[C@H]2CN(Cc2ccncc2)C3)ccn1 | -63.5
106 | CC(=O)NCC(=O)N1CCn2cc(CN3CCN(C)CC3)nc2C1 | -12.4
107 | O=C(CC1CCCC1)N1CC[C@H]2[C@H]1CCN2c1nncs1 | -3.43
108 | CN1Cc2c(C(=O)NC3CCCCC3)ncn2-c2ccccc2S1(=O)=O | -153
109 | Cc1c(-c2cccs2)nn2c(=O)c3c([nH]c12)CN(C(=O)C1CC1)C3 | -4.02
110 | CN1CCC(n2cc3nc(N)[nH]cc-3c2=O)CC1 | 8.6
